Assay results reported in ChEMBL document CHEMBL1255465, “Persistence of uropathogenic Escherichia coli in the face of multiple antibiotics” (Antimicrob Agents Chemother, 2010).
Calls of active or inactive are those of the source. The rule behind the calls is not given here.

Legend:
Escherichia coli [1] = test: Antibacterial activity against uropathogenic Escherichia coli UTI89 assessed as degradation of preexisting biofilm after 24 hrs by microscopy; format: functional, organism-based
How it was run: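 UTI89 diluted 1:100 into M9 medium and grown statically 48 h at 37°C in microtiter wells. Nonadherent cells removed, fresh M9 ± drug added for 24 h, using the higher of two tested concentrations. Viable bacteria in biofilms visualized by Live/Dead BacLight staining and microscopy.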

Escherichia coli [2] = test: Antibacterial activity against uropathogenic Escherichia coli UTI89 infected in human 5637 cells assessed as decrease in intracellular bacterial level at 200 to 300 ug/ml after 12 hrs by serial dilution method; format: functional, organism-based
How it was run: (§1)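 Confluent 5637 monolayers in triplicate infected with UTI89 (24-h static LB culture, type 1 pili) at MOI ~15 and spun 600 × g for 5 min. After 2 h: gentamicin 100 μg/ml for 2 h, then 10 μg/ml for 14 h. Then 12 h with drug at two concentrations. Cells lysed in 0.4% Triton X-100 and plated on LB agar. Titers expressed relative to 800 μg/ml gentamicin. ≥3 independent assays.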

5637 [3] = test: Cytotoxicity against human 5637 cells assessed as mild induction of cell death by LDH release assay; format: cell-based
5637 [4] = test: Cytotoxicity against human 5637 cells assessed as mild induction of cell death by trypan blue exclusion assay; format: cell-based
How it was run: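 Integrity of 5637 cells after drug treatment assessed by 0.4% trypan blue exclusion, following a standard protocol.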

Escherichia coli [5] = test: Antibacterial activity against uropathogenic Escherichia coli UTI89 infected in human 5637 cells assessed as decrease in intracellular bacterial level at 800 to 1200 ug/ml after 12 hrs by serial dilution method; format: functional, organism-based
How it was run: (§2)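 UTI89 was grown 24 h static in LB (type 1 pili) and added to confluent 5637 monolayers at MOI ~15, spun 600 × g for 5 min. After 2 h at 37°C: gentamicin 100 μg/ml for 2 h, then 10 μg/ml for 14 h. Next, 12 h with antibiotic at two concentrations. Lysis in 0.4% Triton X-100, serial-dilution plating; titers relative to 800 μg/ml gentamicin. ≥3 independent assays in triplicate, mean ± SEM.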

Escherichia coli [6] = test: Antibacterial activity against uropathogenic Escherichia coli UTI89 infected in human 5637 cells assessed as decrease in intracellular bacterial level at 300 to 500 ug/ml after 12 hrs by serial dilution method; format: functional, organism-based; how it was run: as §2
Escherichia coli [7] = conditions: UTI89, Urothelium, 2 mg/kg
Escherichia coli [8] = test: Antibacterial activity against uropathogenic Escherichia coli UTI89 isolated from urine samples of infected CBA/J mouse after 24 hrs by disk diffusion assay; format: functional, organism-based
How it was run: (§3)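 Urine collected by gentle bladder pressure 2 h after oral dosing of UTI89-infected CBA/J mice. 10 μl spotted on 7-mm filter discs, placed on fresh UTI89 lawns on LB agar. Clearance diameter measured after 24 h at 37°C. Urine drug level calculated from standard curves of discs holding known antibiotic concentrations.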

Escherichia coli [9] = conditions: UTI89, Urothelium, 2 mg/kg; remark: listed apart in the source
Escherichia coli [10] = conditions: UTI89, 5637, 2 to 3 ug/ml
Escherichia coli [11] = conditions: UTI89, Urinary bladder, 2 mg/kg
[12] = Drug level in Escherichia coli UTI89-infected CBA/J mouse urine at 200 ug/kg, sc after 2 hrs; format: ADME, organism-based; conditions: in vivo, 0.2 mg/kg
How it was run: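 Urine was collected 2 h after dosing by gentle bladder pressure. 10-μl aliquots went onto 7-mm sterile filter discs laid on fresh UTI89 lawns on LB agar. Clearance diameters were read after 24 h at 37°C, and levels were calculated from standard curves of discs with known antibiotic concentrations.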

Escherichia coli [13] = test: Antibacterial activity against uropathogenic Escherichia coli UTI89 infected in human 5637 cells assessed as decrease in intracellular bacterial level at 600 to 1000 ug/ml after 12 hrs by serial dilution method; format: functional, organism-based; how it was run: as §1
Escherichia coli [14] = test: Antibacterial activity against uropathogenic Escherichia coli UTI89 assessed as inhibition of biofilm formation after 24 hrs by microtiterplate-based assay; format: functional, organism-based
How it was run: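 Biofilms of UTI89 formed for 48 h at 37°C without shaking in M9 (1:100 inoculum, triplicate wells). Fresh M9 ± drug (higher of two tested concentrations) then added for 24 h. Biomass stained with 0.1% crystal violet, solubilized in DMSO, read at A562, and expressed relative to untreated controls. Three independent experiments.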

Escherichia coli [15] = test: Antibacterial activity against uropathogenic Escherichia coli UTI89 infected in human 5637 cells assessed as decrease in intracellular bacterial level at 1200 to 1600 ug/ml after 12 hrs by serial dilution method; format: functional, organism-based; how it was run: as §1
Escherichia coli [16] = test: Antibacterial activity against uropathogenic Escherichia coli UTI89 infected in human 5637 cells assessed as decrease in intracellular bacterial level at 1000 to 2000 ug/ml after 12 hrs by serial dilution method; format: functional, organism-based; how it was run: as §1
Escherichia coli [17] = test: Antibacterial activity against uropathogenic Escherichia coli UTI89 infected in human 5637 cells assessed as decrease in intracellular bacterial level at 1000 to 3000 ug/ml after 12 hrs by serial dilution method; format: functional, organism-based; how it was run: as §1
Escherichia coli [18] = test: Antibacterial activity against uropathogenic Escherichia coli UTI89 infected in CBA/J mouse assessed as decrease in bacterial load in bladder at 700 ug/kg, po administered on day 3 postinfection daily for 3 days measured on day 9 post-inoculation; format: functional, organism-based; conditions: Urinary bladder
How it was run: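 Female CBA/J mice, 7–8 weeks old, inoculated transurethrally with ~10^7 CFU UTI89 (24-h static LB culture) in 50 μl PBS. From day 3, one oral gavage daily for 3 days, 50 μl; controls given water. On day 9, bladders homogenized in PBS with 0.025% Triton X-100 and plated on LB agar for CFU. 11 mice from two experiments; Mann-Whitney U test.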

Escherichia coli [19] = test: Antibacterial activity against uropathogenic Escherichia coli UTI89 infected in CBA/J mouse assessed as decrease in bacterial invasion into layers of urothelium at 700 ug/kg, po administered on day 3 postinfection daily for 3 days measured on day 9 post-inoculation; format: functional, organism-based
Escherichia coli [20] = test: Antibacterial activity against pGEN-GFP carrying uropathogenic Escherichia coli UTI89 isolated from bladder samples of infected CBA/J mouse assessed as decrease in growth of intracellular bacterial community at 12 ug/ml treated 6 hrs postinfection measured after 18 hrs; format: functional, organism-based
How it was run: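 Bladders from female CBA/J mice taken 6 h after transurethral inoculation with GFP(LVA)-plasmid UTI89, then halved, splayed and pinned lumen-up under Ringer solution (pH 7.4). Drug combination added at 12 and 700 μg/ml. GFP-positive IBCs counted by fluorescence stereomicroscopy at set times up to 18 h. n = 8 mice per group; Mann-Whitney U test.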

Escherichia coli [21] = test: Antibacterial activity against uropathogenic Escherichia coli UTI89 infected in human 5637 cells assessed as decrease in intracellular bacterial level at 12 to 100 ug/ml after 12 hrs by serial dilution method; format: functional, organism-based; how it was run: as §1
Escherichia coli [22] = test: Antibacterial activity against uropathogenic Escherichia coli UTI89 infected in CBA/J mouse assessed as decrease in bacterial invasion into layers of urothelium at 700 ug/kg, po administered on day 3 postinfection daily for 3 days measured on day 9 post-inoculation in presence of Triton X-100; format: functional, organism-based
[23] = Drug level in Escherichia coli UTI89-infected CBA/J mouse urine at 700 ug/kg, po after 2 hrs; format: ADME, organism-based; conditions: in vivo, 0.7 mg/kg; how it was run: as §3
Escherichia coli [24] = test: Antibacterial activity against uropathogenic Escherichia coli UTI89 infected in human 5637 cells assessed as decrease in intracellular bacterial level at 400 to 700 ug/ml after 12 hrs by serial dilution method; format: functional, organism-based; how it was run: as §1
Escherichia coli [25] = test: Antibacterial activity against uropathogenic Escherichia coli UTI89 infected in human 5637 cells assessed as decrease in intracellular bacterial level at 250 to 300 ug/ml after 12 hrs by serial dilution method; format: functional, organism-based; how it was run: as §1
Escherichia coli [26] = test: Antibacterial activity against uropathogenic Escherichia coli UTI89 infected in human 5637 cells assessed as decrease in intracellular bacterial level at 400 to 800 ug/ml after 12 hrs by serial dilution method; format: functional, organism-based; how it was run: as §2
Escherichia coli [27] = test: Antibacterial activity against uropathogenic Escherichia coli UTI89 infected in CBA/J mouse assessed as decrease in bacterial invasion into layers of urothelium at 200 ug/kg, sc administered on day 3 postinfection daily for 3 days measured on day 9 post-inoculation in presence of Triton X-100; format: functional, organism-based
Escherichia coli [28] = test: Antibacterial activity against uropathogenic Escherichia coli UTI89 infected in CBA/J mouse assessed as decrease in bacterial invasion into layers of urothelium at 200 ug/kg, sc administered on day 3 postinfection daily for 3 days measured on day 9 post-inoculation; format: functional, organism-based
Escherichia coli [29] = test: Antibacterial activity against uropathogenic Escherichia coli UTI89 infected in CBA/J mouse assessed as decrease in bacterial load in bladder at 200 ug/kg, sc administered on day 3 postinfection daily for 3 days measured on day 9 post-inoculation; format: functional, organism-based; conditions: Urinary bladder

Compound	Activity (Escherichia coli [1])	Activity 5637 [3]	Activity 5637 [4]	also measured
C[C@H]1COc2c(N3CCN(C)CC3)c(F)cc3c(=O)c(C(=O)O)cn1c23.C[C@H]1COc2c(N3CCN(C)CC3)c(F)cc3c(=O)c(C(=O)O)cn1c23.O [LEVOFLOXACIN]	Active	Toxic	Toxic	inhibition (Escherichia coli [2]): Active
CCn1cc(C(=O)O)c(=O)c2ccc(C)nc21 [NALIDIXIC ACID]	Active	Toxic	Toxic	inhibition (Escherichia coli [5]): Active
O=C1CN(/N=C/c2ccc([N+](=O)[O-])o2)C(=O)N1 [NITROFURANTOIN]	Active	Toxic	Toxic	inhibition (Escherichia coli [6]): Active
O=C(O)c1cn(C2CC2)c2cc(N3CCNCC3)c(F)cc2c1=O [CIPROFLOXACIN]	Active	Toxic	Toxic	inhibition (Escherichia coli [7]): Active; Activity (Escherichia coli [8]): Active; inhibition (Escherichia coli [9]): inactive; inhibition (Escherichia coli [10]): Active; inhibition (Escherichia coli [11]): Active
GENTAMICIN [listing 1 of 2 here]	–	Toxic	Toxic	Drug uptake [12]: 2 mg/mL
CC1(C)S[C@@H]2[C@H](NC(=O)Cc3ccccc3)C(=O)N2[C@H]1C(=O)O [PENICILLIN G]	Active	Toxic	Toxic	inhibition (Escherichia coli [13]): Active; Biofilm inhibition activity (Escherichia coli [14]): Active
CC1=C(C(=O)O)N2C(=O)[C@@H](NC(=O)[C@H](N)c3ccc(O)cc3)[C@H]2SC1 [CEFADROXIL]	Active	Toxic	Toxic	inhibition (Escherichia coli [15]): Active; Biofilm inhibition activity (Escherichia coli [14]): Active
NCC[C@H](O)C(=O)N[C@@H]1C[C@H](N)[C@@H](O[C@H]2O[C@H](CN)[C@@H](O)[C@H](O)[C@H]2O)[C@H](O)[C@H]1O[C@H]1O[C@H](CO)[C@@H](O)[C@H](N)[C@H]1O [AMIKACIN]	Active	Toxic	Toxic	inhibition (Escherichia coli [16]): Active
CCn1cc(C(=O)O)c(=O)c2cc(F)c(N3CCNCC3)cc21 [NORFLOXACIN]	Active	Toxic	Toxic	inhibition (Escherichia coli [6]): Active
NC[C@H]1O[C@H](O[C@H]2[C@H](O)[C@@H](O[C@H]3O[C@H](CO)[C@@H](O)[C@H](N)[C@H]3O)[C@H](N)C[C@@H]2N)[C@H](O)[C@@H](O)[C@@H]1O [KANAMYCIN]	Active	Toxic	Toxic	inhibition (Escherichia coli [17]): Active
C[C@@H]1CN(c2c(F)c(N)c3c(=O)c(C(=O)O)cn(C4CC4)c3c2F)C[C@H](C)N1 [SPARFLOXACIN]	Active	Toxic	Toxic	inhibition (Escherichia coli [18]): Active; inhibition (Escherichia coli [19]): inactive; inhibition (Escherichia coli [20]): Active; inhibition (Escherichia coli [21]): Active; Activity (Escherichia coli [8]): Active; inhibition (Escherichia coli [22]): Active; Drug uptake [23]: 0.3 µg/mL; Biofilm inhibition activity (Escherichia coli [14]): Active
CCOc1ccc2ccccc2c1C(=O)N[C@@H]1C(=O)N2[C@@H]1SC(C)(C)[C@@H]2C(=O)O [NAFCILLIN]	Active	Toxic	Toxic	inhibition (Escherichia coli [15]): Active
CC1COc2c(N3CCN(C)CC3)c(F)cc3c(=O)c(C(=O)O)cn1c23 (centres undefined) [OFLOXACIN]	Active	Toxic	Toxic	inhibition (Escherichia coli [24]): Active
CN(C)[C@@H]1C(O)=C(C(N)=O)C(=O)[C@@]2(O)C(O)=C3C(=O)c4c(O)cccc4[C@@](C)(O)[C@H]3C[C@@H]12 [TETRACYCLINE]	Active	Toxic	Toxic	inhibition (Escherichia coli [25]): Active
GENTAMICIN [listing 2 of 2 here]	Active	–	–	Activity (Escherichia coli [8]): Active; inhibition (Escherichia coli [26]): Active; inhibition (Escherichia coli [27]): Active; inhibition (Escherichia coli [28]): inactive; inhibition (Escherichia coli [29]): inactive
